SENP6 block = inhibitors of human SENP6 protease; Q9GZR1; Recombinant SENP6 catalytic domain, aminoluciferin luminescence; inhibition, % at 10 µM; hit rate 1.8% among 330,000;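 active = inhibition above about 50% at the single tested dose, limit read from the data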;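 note: plate controls were DMSO wells with enzyme for no effect and DMSO wells lacking enzyme for full effect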
SENP8 block-1 = SENP8 (human) protease inhibition; Q96LD8; hit rate 0.64% among 360,000; recombinant SENP8, Nedd8 substrate fluorescence; inhibition, % at 20 µM; in the data active = inhibition mostly above about 40%, no sharp cut-off; inactive = mostly below about 27%
UBC13 inh = inhibitors of human UBC13 polyubiquitin chain formation; P61088; TR-FRET; hit rate 0.47% among 330,000; inhibition, % at 20 µM; in the data active = inhibition above about 45%, passing the limit was not always enough; inconclusive = no clear call, values can overlap the other calls
Target sequence (P61088 whole entry, looked up): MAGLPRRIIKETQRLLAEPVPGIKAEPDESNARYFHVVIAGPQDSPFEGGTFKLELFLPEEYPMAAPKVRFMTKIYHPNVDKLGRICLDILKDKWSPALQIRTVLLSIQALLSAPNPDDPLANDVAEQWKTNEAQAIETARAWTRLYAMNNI
Apaf-1 inh = blocks human Apaf-1 apoptosome activity. O14727. reconstituted apoptosome caspase-3 activity, DEVD-Rh110 fluorescence. inhibition, % at 20 µM. hit rate 0.71% among 330,000. AID 489030; active = inhibition of at least 40% at 20 µM;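 note: plate controls were DMSO wells for no effect and DEVD-CHO caspase inhibitor wells for full effect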
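detection = Rh110 fluorescence intensity | test system = biochemical Apaf-1 apoptosome reconstitution | also added = cytochrome c and DEVD-Rh110 substrate | schedule = 30 min plus 50 min, RT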
SENP7 block = inhibitors of human SENP7 protease. Q9BQF6. recombinant SENP7, Z-RLRGG-aminoluciferin luminescence, 40 min. hit rate 1.5% among 330,000. inhibition, % at 5 µM;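 active = inhibition above about 50% at the single test dose, limit read from the data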;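 note: plate controls were DMSO with enzyme for no effect and no enzyme buffer wells for full effect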
SENP8 block-2 = inhibitors of human SENP8 protease; Q96LD8; purified SENP8, Z-RLRGG-aminoluciferin cleavage, luminescence; inhibition, % at 10 µM; hit rate 1.2% among 330,000; AID 2540; in the data active = inhibition above about 50%
Casp3 UBC13 ctr = inhibits human caspase-3 in UBC13 counter-screen. shares compounds with UBC13 inh. Recombinant caspase-3, Caspase-Glo 3/7 luminescence, 60 min. inhibition, % at 20 µM. hit rate 4% among 1,400. AID 488856;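 active = mean inhibition across replicates above about 26%, limit read from the data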;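 note: plate controls were DMSO with caspase-3 for no effect and DMSO wells lacking enzyme for full effect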
Target sequence (P42574 whole entry, looked up): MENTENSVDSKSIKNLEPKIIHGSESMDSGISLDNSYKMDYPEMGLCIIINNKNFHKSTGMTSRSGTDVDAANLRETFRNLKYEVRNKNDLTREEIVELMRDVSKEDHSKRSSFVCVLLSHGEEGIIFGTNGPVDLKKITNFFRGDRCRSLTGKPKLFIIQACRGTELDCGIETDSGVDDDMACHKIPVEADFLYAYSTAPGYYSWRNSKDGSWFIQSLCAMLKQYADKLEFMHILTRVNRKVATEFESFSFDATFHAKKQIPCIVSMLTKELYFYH
UBC13 conf = human UBC13 polyubiquitin inhibition, confirmed; shares compounds with UBC13 inh; UBC13 polyubiquitination, TR-FRET, biochemical; inhibition, % at 10 µM; hit rate 68% among 1,400; in the data active = inhibition above about 45%; inconclusive = no clear call, values can overlap the other calls
An asterisk follows results filed as active; ? = inconclusive; · = no result given. Shown are actives, neighbours in structure and some others; about 3.1% of the full set was active somewhere.

SMILES	SENP6 block	SENP8 block-1	UBC13 inh	Apaf-1 inh	SENP7 block	SENP8 block-2	Casp3 UBC13 ctr	UBC13 conf
COc1ccc(C(=O)Nn2c(SCC(=O)NCc3ccccc3)nc3ccccc3c2=O)cc1	0	22	52*	8	-11	-8	3	58*
C#CCOCCOCCOCCNc1nc(N2CCN(C(=O)[C@H](CCCCN)n3cc([C@@H](N)C(C)CC)nn3)CC2)nc(N2CCN(C(=O)[C@H](CCCCN)n3cc([C@@H](N)CC(C)C)nn3)CC2)n1 (stereo partly drawn)	-12	28	105*	-16	-15	-1	3	112*
Cc1c(CCOC(=O)CC23CC4CC(CC(C4)C2)C3)sc[n+]1CC(=O)c1ccccc1	-20	8	47*	34	-10	-9	-3	52*
CCOc1ccc(/C=N/NC(=O)c2ccc(Cn3cc([N+](=O)[O-])cn3)o2)cc1	-4	-36	-15	5	17	-10	·	·
O=C1c2cccc3cccc(c23)N1Cc1ccc(F)cc1	-5	-352	83*	-4	6	8	3	96*
NC(=O)c1nsc(C(=O)N(c2cccc(F)c2)C(C(=O)NCC2CCCO2)c2c[nH]c3ccccc23)c1N (stereo not drawn)	-2	-279	79*	16	3	-2	0	87*
CN(C)CCCNC(=O)c1ccc(-c2nc(-c3ccc(Cl)cc3)cs2)cc1	2	-204	54*	40	2	-7	2	68*
NC(=O)c1c(NC(=O)c2ccc([N+](=O)[O-])o2)sc2c1CCCC2	-15	-76	-32	17	-4	-10	·	·
COC(=O)C(C(C)=O)C1=C/C(=N\S(=O)(=O)c2ccc(C)cc2)c2ccccc2C1=O (stereo not drawn)	3	9	-11	21	-3	-3	·	·
O=C(OCC(=O)N(CCc1ccccc1)Cc1ccccc1)c1ccc(F)c(S(=O)(=O)N2CCOCC2)c1	·	8	·	·	·	·	·	·
CC(C)NC(=O)c1cc(C2CCCCN2C(=O)c2ccc(C#N)cc2)on1 (stereo not drawn)	·	24	·	·	·	·	·	·
CC1(C)CC(=O)C2=C(C1)NC(=O)CC2	·	-21	·	·	·	·	·	·
COc1ccc(C2CC(c3cccs3)=NN2C(=O)CCCC(=O)O)cc1OC (stereo not drawn)	·	-62	·	·	·	·	·	·
CC(C)(C)n1nnnc1C(CCc1ccccc1)N1CCN(C/C=C/c2ccccc2)CC1 (stereo not drawn)	·	9	·	·	·	·	·	·
O=C(NNC(=O)c1nn(-c2ccc(F)cc2)ccc1=O)c1ccc(Cl)cc1	5	12	71*	-17	-2	1	-3	88*
CNC[C@H](Cc1ccccc1)NC[C@@H](Cc1cccc2ccccc12)NCCc1ccc(C)cc1	-24	24	96*	48*	-2	-19	-3	90*
Cn1c(SCC(=O)N/N=C/C=C\c2ccco2)nc2ccccc21	2	1	-9	-2	-1	4	·	·
CCC(C)[C@H]1CNCCN1CCc1cc(C(F)(F)F)cc(C(F)(F)F)c1 (stereo partly drawn)	-6	16	60*	19	-1	-2	-6	30
CCOC(=O)c1cc(-c2ccccc2)nc2ccc(C)cc12	-6	-430	54*	32	0	-11	-1	38
COc1ccc2cc1Oc1ccc(cc1)C[C@H]1c3c(cc(OC)c4c3Oc3c(ccc5c3[C@H](C2)N(C)CC5)O4)CCN1C	-22	13	80*	59*	3	-6	0	78*
Cc1cccc(C(=O)Oc2ccc(/C=N/NC(=O)Cc3ccc([N+](=O)[O-])cc3)cc2)c1	5	13	86*	-1	1	-7	0	61*
O=C(NN1C(=O)CSC1=S)C(=O)NN1C(=O)CSC1=S	-12	2	47*	-20	-2	-2	8	29
Cc1ccccc1-c1cnc(C(O)c2cccc(C)c2C)[nH]1 (stereo not drawn)	·	9	·	·	·	·	·	·
CN(C)CCCN1c2ccccc2CCc2ccc(Cl)cc21	2	4	20	31	4	-4	·	·
CCNc1nc(-c2sc(NC(=O)C(C)(C)C)nc2C)c(-n2cc(-c3ccccc3)nn2)s1	·	-57	·	·	·	·	·	·
SMILES	SENP6 block	SENP8 block-1	UBC13 inh	Apaf-1 inh	SENP7 block	SENP8 block-2	Casp3 UBC13 ctr	UBC13 conf
O=C(NN1C(=O)c2ccc3c4c(ccc(c24)C1=O)CC3)c1ccc(Br)cc1	5	-281	57*	21	1	0	-2	63*
Cc1ccc(C)c(N2CCN(C(=S)Nc3ccc4nc(N5CCN(C)CC5)cc(C)c4c3)CC2)c1	-8	-303	49*	7	5	-4	0	73*
CCOC(=O)c1c(C)[nH]c(C2=NNC(=NC3CC3)SC2)c1C	-1	-33	77*	3	-3	-3	73*	101*
COc1cccc2c1NC(C(=O)O)C1CC=CC21 (stereo not drawn)	-58	-29	45*	20	-3	4	3	47*
C#CCOCCOCCOCCNc1nc(N2CCN(C(=O)[C@H](CCCN=C(N)N)n3cc(C(N)[C@@H](C)CC)nn3)CC2)nc(N2CCN(C(=O)[C@H](CCCCN)n3cc([C@@H](N)CC(N)=O)nn3)CC2)n1 (stereo partly drawn)	2	14	50*	6	0	4	-5	44
Cc1c(NC(=O)c2ccccc2NC(=O)c2ccccc2)cccc1C(=O)O	-26	9	7	-7	-5	-13	·	·
N#Cc1nc(-c2cccc3ccccc23)oc1NCCN1CCCCC1	-7	-313	71*	4	4	0	-1	91*
CCn1c(CSc2nc3ccccc3n2C)nc2ccccc21	-32	-7	11	8	9	-4	·	·
CCOC(=O)c1c(N)sc2c(OCC)c(Br)ccc12	-10	1	-3	3	2	-5	·	·
CN(C)CCCN(C(=O)c1ccc(S(=O)(=O)N(C)Cc2ccccc2)cc1)c1nc2cc3c(cc2s1)OCO3	-9	9	90*	25	-5	1	0	108*
CCn1c(=O)cc(SCC(=O)N2CCN(C3CCCCC3)CC2)c2ccccc21	-13	-17	79*	-10	2	-6	-2	?
COC(=O)c1cccc(CC2(C)C(=O)Nc3cc(-c4ccccc4Cl)ccc32)c1 (stereo not drawn)	·	15	·	·	·	·	·	·
COc1ccc(C=NNC(=O)CCCC(=O)NN=Cc2ccc(OC)c(OC)c2)cc1OC	·	-22	·	·	·	·	·	·
